ChEMBL document CHEMBL4321868, “Scaffold Simplification Strategy Leads to a Novel Generation of Dual Human Immunodeficiency Virus and Enterovirus-A71 Entry Inhibitors” (J Med Chem, 2020)
Calls of active or inactive are those of the source. No cut-off for these calls is given here.

Experiments:
Enterovirus A71 [1] = experiment: Antiviral activity against Enterovirus A 71 BrCr infected in human RD cells assessed as reduction in viral RNA level at 20 uM administered at onset of infection measured 8 hrs post-infection by RT-qPCR analysis relative to control; format: functional, strain BRCR; design: scale not given: the % may be the effect or the level left
Enterovirus A71 [2] = experiment: Antiviral activity against Enterovirus A 71 BrCr infected in human RD cells assessed as reduction in viral RNA level at 20 uM preincubated for 1 hr followed by viral infection and measured 8 hrs post-infection by RT-qPCR analysis relative to control; format: functional, strain BRCR; design: scale not given: the % may be the effect or the level left
How it was run: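 RD cells grown to confluence; compound at 20 μM in 2% FBS medium added 1 h before or 1, 2, 4 h after EV-A71 BrCr infection (MOI 1). Pirodavir 20 μM as entry-inhibitor reference; infected untreated cells as controls. At 8 h post-infection, intracellular RNA isolated and viral RNA quantified by RT-qPCR.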

[3] = Selectivity index, ratio of CC50 for human RD cells to EC50 for Enterovirus A71 BrCr infected in human RD cells; format: toxicity, cell-based; settings: read-out: Ratio CC50/EC50
How it was run: (§1)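 RD cells seeded in 96-well plates; next day serial compound dilutions plus virus at low MOI added. Incubation at 37 °C, 5% CO₂ until full CPE in untreated infected controls (3 days). CC50 from uninfected treated cells in the same setup; SI = CC50/EC50.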

Enterovirus A71 [4] = experiment: Antiviral activity against Enterovirus A 71 BrCr infected in human RD cells assessed as reduction in virus-induced cytopathic effect preincubated for 1 day followed by viral infection and measured after 3 days by MTS/PMS method; format: functional, organism-based; settings: strain BRCR
How it was run: as §1, with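 “days). Viability read by MTS/PMS; EC50 as 50% inhibition of virus-induced death from dose-response curves.” for “days).”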

RD [5] = experiment: Cytotoxicity against human RD cells assessed as induction of cell morphological changes; format: cell-based
[6] = system: Human immunodeficiency virus 2; experiment: Antiviral activity against HIV-2 ROD infected in human MT4 cells assessed as reduction in virus-induced cytopathic effect preincubated for 30 mins followed by viral infection and measured after 5 days by MTS assay; settings: Human immunodeficiency virus 2, ISOLATE ROD
[7] = system: Human immunodeficiency virus 1; experiment: Antiviral activity against HIV1 3B infected in human MT4 cells assessed as reduction in p24 production at 20 uM incubated for 1 hr prior to viral infection followed by compound washout and measured 8 hrs post-infection by ELISA; format: functional, organism-based
Enterovirus A71 [8] = experiment: Antiviral activity against Enterovirus A 71 BrCr harboring VP1 S184T mutant infected in human RD cells assessed as reduction in virus-induced cytopathic effect preincubated for 1 day followed by viral infection and measured after 3 days by MTS/PMS method; format: functional, organism-based, strain BRCR
Enterovirus A71 [9] = experiment: Antiviral activity against Enterovirus A71 genotype C2 H08300 461812 infected in human RD cells assessed as reduction in virus-induced cell death preincubated for 1 day followed by viral infection and measured after 3 days by microscopic analysis; format: functional; design: scale not given: the % may be the effect or the level left
How it was run: (§2)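 RD cells were seeded in 96-well plates and infected the next day at low MOI, with serial compound dilutions added at the same time. Plates were incubated at 37 °C, 5% CO2 for 3 days, until untreated infected controls died. Cell death was quantified by MTS/PMS and EC50 calculated from dose-response curves. Values come from more than 2 dose-response curves across more than 1 experiment, with microscopic quality control.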

Enterovirus A71 [10] = experiment: Antiviral activity against Enterovirus A71 genotype B2 11316 infected in human RD cells assessed as reduction in virus-induced cell death preincubated for 1 day followed by viral infection and measured after 3 days by microscopic analysis; format: functional; design: scale not given: the % may be the effect or the level left; how it was run: as §2
Enterovirus A71 [11] = experiment: Antiviral activity against Enterovirus A 71 BrCr infected in human RD cells assessed as reduction in virus-induced cell death preincubated for 1 day followed by viral infection and measured after 3 days by microscopic analysis; format: functional, strain BRCR; design: scale not given: the % may be the effect or the level left; how it was run: as §2
[12] = target: Envelope glycoprotein gp160 (Human immunodeficiency virus 1, UniProt Q6QLK5); experiment: (§3) Inhibition of biotinylated-heparin binding to recombinant HIV1 3B gp120 by SPR analysis
Envelope glycoprotein gp160, sequence (Q6QLK5 whole entry): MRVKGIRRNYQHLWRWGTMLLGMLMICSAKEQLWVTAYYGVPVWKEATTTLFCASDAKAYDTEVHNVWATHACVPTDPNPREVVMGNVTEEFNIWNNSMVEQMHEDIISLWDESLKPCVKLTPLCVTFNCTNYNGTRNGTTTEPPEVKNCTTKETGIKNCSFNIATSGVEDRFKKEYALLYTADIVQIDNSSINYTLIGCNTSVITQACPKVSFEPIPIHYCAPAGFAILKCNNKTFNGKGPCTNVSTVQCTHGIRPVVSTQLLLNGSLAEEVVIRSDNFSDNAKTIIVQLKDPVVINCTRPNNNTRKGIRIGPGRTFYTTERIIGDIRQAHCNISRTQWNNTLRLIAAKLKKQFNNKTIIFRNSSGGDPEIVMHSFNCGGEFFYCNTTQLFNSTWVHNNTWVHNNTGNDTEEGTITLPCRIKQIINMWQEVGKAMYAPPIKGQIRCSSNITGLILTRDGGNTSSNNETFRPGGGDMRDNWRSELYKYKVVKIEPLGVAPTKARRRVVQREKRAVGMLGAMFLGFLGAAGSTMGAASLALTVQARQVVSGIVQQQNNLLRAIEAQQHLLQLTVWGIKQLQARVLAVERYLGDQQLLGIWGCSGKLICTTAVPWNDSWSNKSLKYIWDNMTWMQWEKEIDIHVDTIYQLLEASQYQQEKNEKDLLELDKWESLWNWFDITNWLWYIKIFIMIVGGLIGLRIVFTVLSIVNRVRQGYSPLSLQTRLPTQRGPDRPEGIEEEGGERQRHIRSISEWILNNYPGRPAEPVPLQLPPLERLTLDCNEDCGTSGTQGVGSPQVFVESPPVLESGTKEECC
How it was run: (§4)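 SPR at 25 °C in PBS with 5% DMSO, 0.005% Tween20, pH 7.4. Minimally biotinylated heparin captured (880 RU) on streptavidin chip. Recombinant HIV-1 IIIB gp120 (10 nM) alone or premixed with a compound concentration range injected 2 min at 10 μl/min; regenerated with 1 M NaCl/10 mM NaOH. Double-referenced; RU converted to % inhibition vs gp120 alone; nonlinear fit, three experiments.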

[13] = target: Envelope glycoprotein gp160 (Human immunodeficiency virus 1) (UniProt Q6QLK5); experiment: as §3; how it was run: as §4
Envelope glycoprotein gp160 (Human immunodeficiency virus 1), sequence (Q6QLK5 1-814): as the sequence (Q6QLK5 whole entry) above

[14] = target: Envelope glycoprotein gp160 (Human immunodeficiency virus 1) (UniProt Q6QLK5); experiment: Binding affinity to recombinant HIV1 3B gp120 by SPR analysis
[15] = system: Human immunodeficiency virus 1; experiment: Antiviral activity against HIV1 3B infected in human MT4 cells assessed as reduction in p24 production at 20 uM administered at onset of infection measured 8 hrs post-infection by ELISA; format: functional, organism-based
[16] = Cytotoxicity against human MT4 cells assessed as reduction in cell viability measured after 5 days by MTS/PES assay; format: cell-based
How it was run: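 MT-4 cells (RPMI-1640, 10% FCS, 1% L-glutamine) pre-incubated 30 min at 37 °C with compound, then infected with HIV-1 NL4.3 or HIV-2 ROD according to stock TCID50. After 5 days, CPE scored microscopically and viability read by MTS/PES at A490 to derive EC50; cytotoxicity measured by MTS/PES at 5 days in the same cells. SI = CC50/EC50. Mean ± S.D. of at least 3 experiments.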

HeLa = experiment: Binding affinity to capsid protein VP1 five fold axis in Enterovirus A71 genotype B2 11316 infected in human HeLa cells at 20 uM measured after 1 hr by cryo-electron microscopic analysis; format: cell-based
Enterovirus A71 [17] = experiment: Antiviral activity against Enterovirus A71 genotype B5 TW/70902/08 infected in human RD cells assessed as reduction in virus-induced cell death preincubated for 1 day followed by viral infection and measured after 3 days by […]; format: functional; design: scale not given: the % may be the effect or the level left; how it was run: as §2
Enterovirus A71 [18] = experiment: Antiviral activity against Enterovirus A 71 BrCr harboring VP1 P246S mutant infected in human RD cells assessed as reduction in virus-induced cytopathic effect preincubated for 1 day followed by viral infection and measured after 3 days by MTS/PMS method; format: functional, organism-based, strain BRCR
RD [19] = experiment: Cytotoxicity against human RD cells assessed as adverse effect on cell; format: cell-based
Enterovirus A71 [20] = experiment: Antiviral activity against Enterovirus A 71 BrCr harboring VP1 S184T/P246S mutant infected in human RD cells assessed as reduction in virus-induced cytopathic effect preincubated for 1 day followed by viral infection and measured after 3 days by MTS/PMS method; format: functional, organism-based, strain BRCR
Enterovirus A71 [21] = experiment: Antiviral activity against Enterovirus A71 genotype C4 TW/1956/05 infected in human RD cells assessed as reduction in virus-induced cell death preincubated for 1 day followed by viral infection and measured after 3 days by microscopic analysis; format: functional; design: scale not given: the % may be the effect or the level left; how it was run: as §2

## CCOC(=O)c1ccc(OCCC2CCN(c3ccc(C)nn3)CC2)cc1 [PIRODAVIR]
Enterovirus A71 [1]
  Activity: 100%
Enterovirus A71 [2]
  Activity: 100%
[3]
  selectivity ratio: > 333
Enterovirus A71 [4]
  EC50: 300 nM
  EC90: 600 nM

## O=C(CCOCC(COCCC(=O)NC(Cc1c(-c2cc(C(=O)O)cc(C(=O)O)c2)[nH]c2ccccc12)C(=O)O)(COCCC(=O)NC(Cc1c(-c2cc(C(=O)O)cc(C(=O)O)c2)[nH]c2ccccc12)C(=O)O)COCCC(=O)NC(Cc1c(-c2cc(C(=O)O)cc(C(=O)O)c2)[nH]c2ccccc12)C(=O)O)NC(Cc1c(-c2cc(C(=O)O)cc(C(=O)O)c2)[nH]c2ccccc12)C(=O)O (stereo not given)
RD [5]
  Activity: Non-Toxic
[6]
  EC50: 20 nM
[7]
  Activity: Active
Enterovirus A71 [8]
  EC50: 900 nM
Enterovirus A71 [9]
  Activity: 100%
Enterovirus A71 [10]
  Activity: 100%
Enterovirus A71 [11]
  Activity: 100%
[12]
  IC50: 211 nM
[13]
  inhibition: Dose-dependent effect
[14]
  Activity: Dose-dependent effect
[15]
  Activity: Active
[16]
  CC50 at 120 h: > 100000 nM
HeLa
  Activity: Active
Enterovirus A71 [17]
  Activity: 100%
Enterovirus A71 [18]
  EC50: 200 nM
RD [19]
  Activity: Non-Toxic
Enterovirus A71 [4]
  EC50: 40 to 109 nM
  EC90: 160 nM
Enterovirus A71 [20]
  EC50: 300 nM
Enterovirus A71 [21]
  Activity: 100%
